Laboratory results published in ChEMBL document CHEMBL4393724, “Betulin-1,4-quinone hybrids: Synthesis, anticancer activity and molecular docking study with NQO1 enzyme” (Eur J Med Chem, 2019).

Columns and labels:
Assay type in all cases: functional, cell-based; call rule not given here
MDA-MB-231 = test: Antiproliferative activity against human MDA-MB-231 cells assessed as reduction in cell viability incubated for 72 hrs by WST1 assay
MCF7 = test: Antiproliferative activity against human MCF7 cells assessed as reduction in cell viability incubated for 72 hrs by WST1 assay
Method in brief: (§1)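 Cells held at 37 °C under 5% CO2 and seeded at 5 × 10^4 cells/well in DMEM with 10% FCS plus streptomycin and penicillin. Compounds were dissolved in DMSO and exposed for 72 h. WST-1 formazan was read at 450 nm. IC50 was derived from the mean ± SD of at least three independent experiments run in triplicate. Cisplatin served as reference.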

SNB-19 = test: Antiproliferative activity against human SNB19 cells assessed as reduction in cell viability incubated for 72 hrs by WST1 assay
T47D = test: Antiproliferative activity against human T47D cells assessed as reduction in cell viability incubated for 72 hrs by WST1 assay
C32 = test: Antiproliferative activity against human C32 cells assessed as reduction in cell viability incubated for 72 hrs by WST1 assay; method in brief: as §1
A549 = test: Antiproliferative activity against human A549 cells assessed as reduction in cell viability incubated for 72 hrs by WST1 assay; conditions: Homo sapiens, A549, 72 h; read-out: IC50; method in brief: as §1
COLO-829 = test: Antiproliferative activity against human COLO829 cells assessed as reduction in cell viability incubated for 72 hrs by WST1 assay
[1] = Homo sapiens, MDA-MB-231, 72 h, read-out: IC50
[2] = Homo sapiens, MCF7, 72 h, read-out: IC50
[3] = Homo sapiens, SNB-19, 72 h, read-out: IC50
[4] = Homo sapiens, T47D, 72 h, read-out: IC50
[5] = Homo sapiens, C32, 72 h, read-out: IC50
[6] = Homo sapiens, COLO-829, 72 h, read-out: IC50

Compound	IC50 (MDA-MB-231; [1])	IC50 (MCF7; [2])	IC50 (T47D; [4])	IC50 (A549)	IC50 (COLO-829; [6])	IC50 (MDA-MB-231; mda-mb-231)	IC50 (T47D; t47d)	IC50 (COLO-829; colo-829)	IC50 (MCF7; mcf7)	IC50 (SNB-19; [3])	IC50 (C32; [5])	IC50 (SNB-19; snb-19)	IC50 (C32; c32)
C=C(COC1=C(Cl)C(=O)c2cccnc2C1=O)[C@@H]1CC[C@]2(COC(C)=O)CC[C@]3(C)[C@H](CC[C@@H]4[C@@]5(C)CC[C@H](OC(C)=O)C(C)(C)[C@@H]5CC[C@]43C)[C@@H]12	60.4 µM	11.6 µM	12.8 µM	3.3 µM	0.13 µM					62.5 µM	22.9 µM		
C=C(C)[C@@H]1CC[C@]2(COC3=C(Cl)C(=O)c4cccnc4C3=O)CC[C@]3(C)[C@H](CC[C@@H]4[C@@]5(C)CC[C@H](OC(C)=O)C(C)(C)[C@@H]5CC[C@]43C)[C@@H]12		96.8 µM		14.3 µM		Not Active	Not Active	Not Active				Not Active	Not Active
C=C(C)[C@@H]1CC[C@]2(CO)CC[C@]3(C)[C@H](CC[C@@H]4[C@@]5(C)CC[C@H](O)C(C)(C)[C@@H]5CC[C@]43C)[C@@H]12 [BETULIN]	96.2 µM	43.9 µM	20.7 µM	59.7 µM				Not Active				Not Active	Not Active
C=C(C)[C@@H]1CC[C@]2(COC3=C(Cl)C(=O)c4ccc(C)nc4C3=O)CC[C@]3(C)[C@H](CC[C@@H]4[C@@]5(C)CC[C@H](OC(C)=O)C(C)(C)[C@@H]5CC[C@]43C)[C@@H]12	5.88 µM	89.3 µM		0.64 µM	93.8 µM		Not Active				1.33 µM	Not Active	
C=C(COC1=C(Cl)C(=O)c2ccc(C)nc2C1=O)[C@@H]1CC[C@]2(COC(C)=O)CC[C@]3(C)[C@H](CC[C@@H]4[C@@]5(C)CC[C@H](OC(C)=O)C(C)(C)[C@@H]5CC[C@]43C)[C@@H]12	0.11 µM	0.94 µM	10.3 µM	0.84 µM	0.12 µM						1.14 µM	Not Active	

The remaining compounds from weak to strong by IC50 (A549), led by results:

IC50 (MDA-MB-231; [1])	IC50 (MCF7; [2])	IC50 (T47D; [4])	IC50 (A549)	IC50 (COLO-829; [6])	IC50 (MDA-MB-231; mda-mb-231)	IC50 (T47D; t47d)	IC50 (COLO-829; colo-829)	IC50 (MCF7; mcf7)	Compound	IC50 (SNB-19; [3])	IC50 (C32; [5])	IC50 (SNB-19; snb-19)	IC50 (C32; c32)
61.2 µM			53.9 µM			Not Active	Not Active	Not Active	C=C(COC1=C(Cl)C(=O)c2ccccc2C1=O)[C@@H]1CC[C@]2(COC(C)=O)CC[C@]3(C)[C@H](CC[C@@H]4[C@@]5(C)CC[C@H](OC(C)=O)C(C)(C)[C@@H]5CC[C@]43C)[C@@H]12		24.7 µM	Not Active	
36.9 µM	18 µM		18.4 µM			Not Active	Not Active		C#CC(=O)OC[C@]12CC[C@@H](C(=C)C)[C@@H]1[C@H]1CC[C@@H]3[C@@]4(C)CC[C@H](OC5=C(Cl)C(=O)c6ccc(C)nc6C5=O)C(C)(C)[C@@H]4CC[C@@]3(C)[C@]1(C)CC2	10.8 µM			Not Active
6.77 µM	36.6 µM	96.1 µM	1.28 µM				Not Active		C#CC(=O)OC[C@]12CC[C@@H](C(=C)C)[C@@H]1[C@H]1CC[C@@H]3[C@@]4(C)CC[C@H](OC5=C(Cl)C(=O)c6ccccc6C5=O)C(C)(C)[C@@H]4CC[C@@]3(C)[C@]1(C)CC2		1.04 µM	Not Active	
